Screening data (PubChem)
Rows were chosen to be rich in hits. Some 3.5% of all compounds tested hit in one or more screens of this group.
FLuc act counter = affects firefly luciferase, flagging false hits in luciferase stimulation screens | P08659 | ATPlite luciferase biochemical, luminescence, 10 min; 0 = ATP-free wells, 1 = DMSO control | activation factor at 10 µM | 200,000 tested, under 10 active;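 active = luciferase activation factor, scaled between plate controls, of at least 2 with compound at 10 µM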
Target sequence (P08659 whole entry, looked up): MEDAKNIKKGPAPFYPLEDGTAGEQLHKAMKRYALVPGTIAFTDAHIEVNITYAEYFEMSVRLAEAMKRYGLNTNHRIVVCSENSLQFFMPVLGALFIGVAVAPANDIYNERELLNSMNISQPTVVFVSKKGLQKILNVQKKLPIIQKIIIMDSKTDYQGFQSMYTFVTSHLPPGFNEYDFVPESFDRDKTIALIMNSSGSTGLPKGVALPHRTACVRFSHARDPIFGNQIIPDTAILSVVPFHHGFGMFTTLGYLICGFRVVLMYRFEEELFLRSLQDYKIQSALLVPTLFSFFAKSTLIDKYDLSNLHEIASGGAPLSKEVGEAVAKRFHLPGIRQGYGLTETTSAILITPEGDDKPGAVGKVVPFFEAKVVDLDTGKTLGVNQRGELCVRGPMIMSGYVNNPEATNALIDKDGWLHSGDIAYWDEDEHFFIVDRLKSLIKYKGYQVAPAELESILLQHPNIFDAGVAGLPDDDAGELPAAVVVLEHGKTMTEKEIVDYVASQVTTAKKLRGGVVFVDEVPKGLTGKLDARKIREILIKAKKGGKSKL
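System: luciferase plus luciferin reagent, cell-free; medium: PBS as buffer for the ATP substrate; dosing: test compounds dosed from 2 mM stocks in 100% DMSO; timing: 10 min post-reagent at room temperature; measured by: luminescence measurement of luciferase light output; evaluation: luciferase activation, seen as luminescence increase over controls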
Pf gamet viab = P. falciparum stage V gametocyte viability inhibition | P. falciparum stage V gametocytes, ATP luminescence, 24 h | inhibition, % at 10.9 µM | 150,000 tested, 0.065% active;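 active = inhibition above the mean plus 3 SD of compounds within the control limits, set per campaign, cut at about 38% in these data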;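 note: 0% = DMSO wells and 100% = medium only without gametocytes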
NF-kB expr up = NF-kB expression increase, human neuronal cells | AID 1239 | NF-kB reporter expression; stronger effect = higher value | 190,000 tested, 1.6% active | fold change at 12.5 µM; in the data active = fold change above about 3.3
FLuc inhib CS = counter-screen for luciferase assay inhibitors: firefly luciferase inhibition. 200,000 tested, 1.5% active. inhibition, % at 10 µM. P08659. ATPLite firefly luciferase biochemical luminescence, 10 min;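 active = inhibition above about 50% when tested at 10 µM, limit read from the data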
APP 5'UTR act = APP 5'UTR luciferase reporter activation | 190,000 tested, 1% active | SH-SY5Y APP 5'UTR luciferase reporter, luminescence; zero percent = DMSO vehicle wells | activation, % at 2 µM;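 active = activation above a set limit, based on mean plus 3 SD of controls, cut at about 140% in these data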
STAT1 act = activators of IFN-gamma induced STAT1 signaling | NIH 3T3 STAT1-luciferase reporter, luminescence; 100% = IFN-gamma alone, no compound | activation (% of control), % at 5.5 µM | 200,000 tested, 2.6% active | AID 932;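 active = activation above the screen-wide mean activation plus 3 SD, cut at about 130% in these data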;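 note: raw ratio to IFN-gamma control signal so 100% means no change and 0% no light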
The depositor's hits bear a star; nt = no result shown.

SMILES	FLuc act counter	Pf gamet viab	NF-kB expr up	FLuc inhib CS	APP 5'UTR act	STAT1 act
O=c1c2ccccc2nc2sc3ccccc3n12	0.7	15	3.2	33	1	141*
COc1ccc(-c2nnc(NC(=O)C3CCCO3)s2)cc1 (centres undefined)	0.7	nt	1.9	28	55	142*
N/C(=N\OC(=O)CC1CCCCC1)c1ccccn1	0.2	20	4.8*	81*	53	128
O=C(CCc1nc2ccccc2s1)Nc1ccccc1	1	-17	0.97	-2	-1	96
C=COC(=O)CSc1nc(-c2cccs2)ccc1C#N	1	nt	1.9	-3	90	136*
Cc1nc(-c2ccc3c(c2)OCCO3)cs1	0.7	22	1.9	33	70	127
Cc1ccc(S(=O)(=O)N2CCOCC2)cc1NC(=O)COC(=O)CNC(=O)c1ccc(C(C)(C)C)cc1	0.2	2	1.2	81*	25	99
Cc1ccc(-c2nc(NCC3CCCO3)sc2C)cc1 (centres undefined)	1.1	-33	1.8	-5	10	114
Cc1ccc(N/C=C(/C#N)c2ccsc2)cc1	1	nt	2.3	1	64	134*
O=c1c(-c2ccc3c(c2)OCCO3)coc2cc(O)cc(O)c12	0.4	-7	5.8*	62*	145*	119
O=C(Nc1ccc2c(c1)OCCO2)NC12CC3CC(CC(C3)C1)C2	0.9	-31	1.7	8	90	142*
Cn1c(=O)c(C(=O)Nc2ccccn2)c(O)c2ccccc21	0.3	9	4.5*	67*	3	121
Cc1cc(NC(=O)c2ccc(Cl)cc2)c(C(C)C)cc1O	0.9	nt	0.86	7	8	101
COc1ccc(N(C(C)C(=O)Nc2cccnc2)S(C)(=O)=O)cc1 (centres undefined)	1.1	nt	1	-11	-5	130*
COC(=O)c1ccc(OS(=O)(=O)N(C)C)cc1	0.9	-14	1	9	27	130*
Cn1ccs/c1=N\C(=O)Nc1ccccc1	0.6	3	2.6	35	66	141*
CC(C)(C)[C@@H]1COC(=O)[C@@H](Cc2ccc(F)cc2)C/C=C\C[C@H](CC(=O)N(CCO)Cc2ccccc2)C(=O)N1	nt	20	nt	nt	nt	nt
CCN(CC)c1ccc(/C=N/N2CCOCC2)cc1	0.5	nt	3.2	52*	48	139*
Nc1ccc2nc(SCc3cccc(F)c3)sc2c1	0.8	0	6.1*	15	53	125
CC(C)(C)c1ccc(OCC(=O)N2CCCCCC2)c(Br)c1	1	nt	1	0	19	134*
CCOc1ccc(C(=O)Nc2cccc(C)n2)cc1	0.2	-2	4.6*	79*	144*	112
CC(NC(=O)C12CC3(C)CC(C)(CC(C)(C3)C1)C2)C(=O)O (centres undefined)	1	-4	1	-4	15	100
Cc1cccc(NC(=O)c2ccc(OC3CSC3)cc2)c1	0.2	nt	3.8*	80*	158*	125
c1ccc(-n2ncc3c(N4CCN(CCOc5cccc6ccccc56)CC4)ncnc32)cc1	1	-6	0.79	-3	14	101
CCc1ccc(C(=O)NC(=S)Nc2ccc3c(c2)OCCO3)cc1	1	nt	5.4*	4	136*	146*
SMILES	FLuc act counter	Pf gamet viab	NF-kB expr up	FLuc inhib CS	APP 5'UTR act	STAT1 act
COc1cc(C(c2c(C)[nH][nH]c2=O)c2c(C)[nH][nH]c2=O)ccc1OCc1ccc([N+](=O)[O-])cc1	1	19	3.8*	-2	nt	111
Fc1ccc(-c2nnn3c2nc(NCc2ccccc2)c2ccccc23)cc1	nt	-21	nt	nt	nt	nt
O=C(/C=C/c1ccccc1Cl)c1ccc[nH]1	0.5	nt	4.3*	48	53	87
COc1ccc(/C=N/Nc2nc3ccccc3o2)cc1O	0.3	-21	8.6*	66*	137*	118
Cc1nn(-c2ccccc2)c(N2CCCC2)c1C=O	1.1	40*	0.84	-6	11	97
O=C(N/N=C/c1ccc(OCc2ccccc2)cc1)c1ccco1	nt	-8	nt	nt	nt	nt
Nn1c(Cc2ccccc2F)nnc1SCC(=O)Nc1cccc(S(=O)(=O)NC2=NCCCCC2)c1	1	12	0.99	-4	-1	95
CC(C)Oc1ccc(C(=O)NC2CCCCC2)cc1	0.8	-20	2.7	23	nt	128
O=C(OCC#CCSc1nnc(-c2cccc3ccccc23)o1)c1ccc2ccccc2c1	nt	3	nt	nt	nt	nt
O=[N+]([O-])c1nn(-c2ccc(Cl)cc2)n(O)c1=NCc1ccncc1	1.1	-7	0.97	-9	-11	110
CCOC(=O)N1N=C(c2ccc(OC)cc2)CC1(O)C(F)(F)F (centres undefined)	0.5	5	3.3	46	171*	116
